Reference: ChEMBL document CHEMBL3817734, “Structure-activity relationships of vanillic acid ester analogs in inhibitory effect of antigen-mediated degranulation in rat basophilic leukemia RBL-2H3 cells” (Bioorg Med Chem Lett, 2016)
Calls of active or inactive are those of the source. The calls are words filed in the database; no cut-off is given here.

Tests used:
RBL-2H3 [1] = assay: Anti-allergic activity in RBL2H3 cells assessed as inhibition of anti-DNP-IgE-induced degranulation incubated for 20 mins followed by DNP-labeled human serum albumin addition measured after 1 hr by beta-hexosaminidase release assay; format: functional, cell-based; details: Rattus norvegicus
Outline: (§1)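 DNP-IgE-sensitized RBL-2H3 cells were pretreated with test samples for 20 min, with 75 μM oxatomide as positive control, then stimulated with DNP-HSA for 1 h. Degranulation was read as β-hexosaminidase release. Compounds were dissolved in culture medium containing cyclodextrin (CD). Data are the mean of three independent cultures ± SD, compared with control by Dunnett's test.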

RBL-2H3 [2] = assay: Anti-allergic activity in RBL2H3 cells assessed as inhibition of anti-DNP-IgE-induced degranulation at 30 to 300 uM incubated for 20 mins followed by DNP-labeled human serum albumin addition measured after 1 hr by beta-hexosaminidase release assay; format: functional, cell-based; details: Rattus norvegicus; outline: as §1
[3] = Cytotoxicity in RBL2H3 cells; format: cell-based; details: rat, rbl-2h3
[4] = Increase in anti-DNP-IgE-induced degranulation in RBL2H3 cells incubated for 20 mins followed by DNP-labeled human serum albumin addition measured after 1 hr by beta-hexosaminidase release assay; format: cell-based; details: rat, rbl-2h3, 1 h; outline: as §1
RBL-2H3 [5] = assay: Anti-allergic activity in RBL2H3 cells assessed as inhibition of anti-DNP-IgE-induced degranulation at 100 to 1000 uM incubated for 20 mins followed by DNP-labeled human serum albumin addition measured after 1 hr by beta-hexosaminidase release assay; format: functional, cell-based; details: Rattus norvegicus; outline: as §1
[6] = Drug level in RBL2H3 cells treated with ferulic acid; format: ADME, cell-based; details: rat, rbl-2h3
[7] = Drug level in RBL2H3 cells treated with butyl vanillate assessed as esterase-mediated compound formation; format: ADME, cell-based; details: rat, rbl-2h3
[8] = Solubility of compound in water; format: physicochemical; details: buffer
[9] = Drug metabolism in RBL2H3 cells assessed as esterase-mediated vanillic acid formation; format: ADME, cell-based; details: rat, rbl-2h3
[10] = Drug metabolism in RBL2H3 cells assessed as esterase-mediated butanol formation; format: ADME, cell-based; details: rat, rbl-2h3
[11] = Drug metabolism in RBL2H3 cells assessed as vanillin and vanillic acid formation; format: ADME, cell-based; details: rat, rbl-2h3
RBL-2H3 [12] = assay: Anti-allergic activity in RBL2H3 cells assessed as inhibition of anti-DNP-IgE-induced degranulation at 1000 uM incubated for 20 mins followed by DNP-labeled human serum albumin addition measured after 1 hr by beta-hexosaminidase release assay; format: functional, cell-based; details: Rattus norvegicus; outline: as §1

Structure (SMILES): COc1cc(C(=O)OC(C)C)ccc1O
- IC50 (RBL-2H3 [1]): 415 µM

Structure (SMILES): CCCCOC(=O)c1ccc(OC)cc1
- inhibition (RBL-2H3 [2]): inactive

Structure (SMILES): CCCOC(=O)Cc1ccc(O)c(OC)c1
- inhibition (RBL-2H3 [2]): inactive

Structure (SMILES): CCCCCCCCOC(=O)c1ccc(O)c(OC)c1
- Activity [3]: Toxic
- Activity [4]: Toxic

Structure (SMILES): CCOC(=O)CCc1ccc(O)c(OC)c1
- inhibition (RBL-2H3 [2]): inactive

Structure (SMILES): COc1cc(C=O)ccc1O [VANILLIN]
- inhibition (RBL-2H3 [5]): inactive
- Drug metabolism [6]: metabolite_detected

Structure (SMILES): CCCOC(=O)c1ccc(O)c(OC)c1
- IC50 (RBL-2H3 [1]): 294 µM

Structure (SMILES): COc1cc(C(=O)O)ccc1O [VANILLIC ACID]
- inhibition (RBL-2H3 [5]): inactive
- Drug metabolism [6]: metabolite_detected
- Drug metabolism [7]: metabolite_detected

Structure (SMILES): CCCCOC(=O)c1ccc(O)c(OC)c1
- IC50 (RBL-2H3 [1]): 198 µM
- Activity [3]: Non-toxic
- solubility [8]: soluble
- Drug metabolism [9]: metabolite_detected
- Drug metabolism [10]: metabolite_detected

Structure (SMILES): CCCCOC(=O)c1cccc(O)c1
- inhibition (RBL-2H3 [2]): Active

Structure (SMILES): CCCCOC(=O)c1ccccc1
- inhibition (RBL-2H3 [2]): inactive

Structure (SMILES): COc1cc(/C=C/C(=O)O)ccc1O [FERULATE]
- inhibition (RBL-2H3 [1]): Active
- Drug metabolism [11]: metabolite_detected

Structure (SMILES): CCCCOC(=O)c1ccc(O)cc1
- inhibition (RBL-2H3 [2]): Active

Structure (SMILES): COC(=O)c1ccc(O)c(OC)c1 [METHYL VANILLATE]
- IC50 (RBL-2H3 [1]): 640 µM
- inhibition (RBL-2H3 [12]): Active

Structure (SMILES): CCCCOC(=O)c1ccc(OC)c(O)c1
- inhibition (RBL-2H3 [2]): Active

Structure (SMILES): CCCCOC(=O)c1cccc(OC)c1
- inhibition (RBL-2H3 [2]): inactive
